# Measured values from different studies.
# Compare with care: the assays were run in different laboratories. pIC50: −log10 of the molar value.
# Cell line: NCI-H522
# Read-out: cell growth or viability
Compound,test,setting,quantity,result
O=C1Nc2ccccc2C1=NNc1nnc2n1N=C(c1ccccc1)CS2,SRB,10 µM,inhibition,57%
CCCc1n(Cc2ccc3ccccc3n2)cc[n+]1Cc1ccc2ccccc2c1,SRB,,TGI,1130 nM
COc1ccc(C(=O)/C=C/c2cccc(Cl)c2Cl)cc1S(N)(=O)=O,SRB,10 µM,inhibition,156%
CCCCc1n(Cc2ccc3ccccc3n2)cc[n+]1Cc1ccc2ccccc2n1,SRB,,TGI,4190 nM
COc1ccc(C(=O)/C=C/c2ccccc2Br)cc1S(N)(=O)=O,SRB,48 h,GI50,1800 nM
S=C([S][Au-][P+](CCCCCC[P+]([Au-][S]C(=S)n1cccn1)(c1ccccc1)c1ccccc1)(c1ccccc1)c1ccccc1)n1cccn1,SRB,,GI50,1620 nM
COc1ccc(C(=O)/C=C/c2cccnc2)cc1S(N)(=O)=O,SRB,10 µM,inhibition,168%
COc1cc(-c2ccc(-c3ccc(C(=N)N)nc3)s2)cc(OC)c1OC,SRB,,GI50,1800 nM
O=C1NC(=NCc2cccs2)S/C1=C\c1ccc2ncccc2c1,,,pIC50,< 5.00
c1ccc(-c2n(Cc3ccc4ccccc4c3)cc[n+]2Cc2ccc3ccccc3c2)cc1,SRB,,TGI,2580 nM
COc1ccc(C(=O)/C=C/c2cccc3ccccc23)cc1S(N)(=O)=O,SRB,48 h,GI50,1600 nM
COc1ccc(-c2ccc(-c3ccc(C(=N)N)nc3)s2)cc1,SRB,,GI50,1900 nM
CCc1n(Cc2ccc3ccccc3n2)cc[n+]1Cc1ccc2ccccc2c1,SRB,,TGI,986 nM
